Assay results: ChEMBL document CHEMBL2176911 (J Med Chem, 2012)
The source made the active and inactive calls. The rule behind the calls is not given here.

How the values were obtained:
[1] = molecular target: Dual specificity protein kinase CLK3 (Mus musculus) (UniProt O35492); assay: Inhibition of mouse recombinant GST-tagged CLK3 expressed in Escherichia coli using GRSRSRSRSRSR as substrate and [gamma33P]ATP at 10 uM after 30 mins by scintillation counting
Procedure, shortened: (§1)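 Radiometric kinase assay with the RS peptide as substrate and 15 μM [γ-33P]ATP.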

[2] = molecular target: Dual specificity protein kinase CLK1 (Mus musculus) (UniProt P22518); assay: Inhibition of mouse recombinant GST-tagged CLK1 expressed in Escherichia coli using GRSRSRSRSRSR as substrate and [gamma33P]ATP at 10 uM after 30 mins by scintillation counting; procedure, shortened: as §1
[3] = molecular target: T1, Dual specificity tyrosine-phosphorylation-regulated kinase 2 (Homo sapiens) (UniProt Q92630); assay: Inhibition of human recombinant GST-tagged DYRK2 expressed in Escherichia coli using GRSRSRSRSRSR as substrate and [gamma33P]ATP at 10 uM after 30 mins by scintillation counting
T1 sequence (whole entry): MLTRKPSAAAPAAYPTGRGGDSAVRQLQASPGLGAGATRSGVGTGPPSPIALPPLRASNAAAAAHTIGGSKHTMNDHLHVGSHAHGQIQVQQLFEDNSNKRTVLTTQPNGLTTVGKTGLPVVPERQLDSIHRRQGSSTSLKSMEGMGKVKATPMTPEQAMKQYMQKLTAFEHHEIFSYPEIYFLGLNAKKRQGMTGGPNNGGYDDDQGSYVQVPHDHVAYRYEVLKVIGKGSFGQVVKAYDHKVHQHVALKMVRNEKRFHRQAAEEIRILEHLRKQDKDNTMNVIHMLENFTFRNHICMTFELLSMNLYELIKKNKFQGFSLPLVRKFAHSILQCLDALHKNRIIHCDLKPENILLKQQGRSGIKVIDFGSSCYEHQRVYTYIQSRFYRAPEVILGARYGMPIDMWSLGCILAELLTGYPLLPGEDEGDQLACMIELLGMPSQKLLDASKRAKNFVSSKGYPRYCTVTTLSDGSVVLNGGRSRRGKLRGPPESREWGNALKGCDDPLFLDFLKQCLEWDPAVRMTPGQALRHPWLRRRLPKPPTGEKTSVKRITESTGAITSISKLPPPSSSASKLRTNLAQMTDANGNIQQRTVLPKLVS

[4] = molecular target: Dual specificity tyrosine-phosphorylation-regulated kinase 1A (Homo sapiens) (UniProt Q13627); assay: Inhibition of human recombinant GST-tagged DYRK1A expressed in Escherichia coli using GRSRSRSRSRSR as substrate and [gamma33P]ATP at 15 uM after 30 mins by scintillation counting
[5] = molecular target: T2, Dual specificity tyrosine-phosphorylation-regulated kinase 1A (Rattus norvegicus, UniProt Q63470); assay: Inhibition of rat DYRK1A isolated from brain using KKISGRLSPIMTEQ as substrate and [gamma33P]ATP after 30 mins by scintillation counting
[6] = molecular target: T2, Dual specificity tyrosine-phosphorylation-regulated kinase 1A; assay: Inhibition of rat recombinant C-terminal truncated GST-tagged DYRK1A expressed in Escherichia coli using GRSRSRSRSRSR as substrate and [gamma33P]ATP after 30 mins by scintillation counting
[7] = molecular target: Dual specificity protein kinase CLK4 (Mus musculus, UniProt O35493); assay: Inhibition of mouse recombinant GST-tagged CLK4 expressed in Escherichia coli using GRSRSRSRSRSR as substrate and [gamma33P]ATP after 30 mins by scintillation counting
[8] = molecular target: Dual specificity protein kinase CLK3 (Mus musculus, UniProt O35492); assay: Inhibition of mouse recombinant GST-tagged CLK3 expressed in Escherichia coli using GRSRSRSRSRSR as substrate and [gamma33P]ATP after 30 mins by scintillation counting
Procedure, shortened: (§2)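 Panel of purified kinases (recombinant from several species plus native enzymes), each assayed radiometrically over a range of inhibitor concentrations; IC50 in μM calculated from the dose-response curves.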

[9] = molecular target: Dual specificity protein kinase CLK2 (Mus musculus, UniProt O35491); assay: Inhibition of mouse recombinant GST-tagged CLK2 expressed in Escherichia coli using GRSRSRSRSRSR as substrate and [gamma33P]ATP after 30 mins by scintillation counting; procedure, shortened: as §2
[10] = molecular target: Casein kinase II (Homo sapiens) (UniProt P67870+P68400+P19784); assay: Inhibition of human recombinant CK2 using RRREDEESDDEE as substrate and [gamma33P]ATP at 10 uM after 30 mins by scintillation counting; type: protein-complex assay
[11] = Inhibition of pig […] isolated from brain using RRKHAAIGpSAYSITA as substrate and [gamma33P]ATP after 30 mins by scintillation couting; design: species or system Sus scrofa; procedure, shortened: as §2
CDK9/cyclin T1 = CDK9/cyclin T1 (Homo sapiens, UniProt P50750); assay: Inhibition of human recombinant CDK9/cyclin T expressed in insect cell using YSPTSPSYSPTSPSYSPTSPSKKKK as substrate and [gamma33P]ATP after 30 mins by scintillation counting; procedure, shortened: as §2
[12] = molecular target: Cyclin-dependent kinase 7/ cyclin H (Homo sapiens, UniProt P50613); assay: Inhibition of human recombinant CDK7/cyclin H expressed in insect cell using YSPTSPSYSPTSPSYSPTSPSKKKK as substrate and [gamma33P]ATP after 30 mins by scintillation counting; procedure, shortened: as §2
[13] = molecular target: Cyclin-dependent kinase 2/cyclin A (Homo sapiens, UniProt P24941); assay: Inhibition of CDK2/cyclin A using [gamma33P]ATP after 30 mins by scintillation counting; type: protein-complex assay; procedure, shortened: as §2
[14] = Inhibition of starfish CDK1/cyclin B using histone H1 as substrate and [gamma33P]ATP after 30 mins by scintillation counting; design: species or system Asteroidea; procedure, shortened: as §2
[15] = molecular target: Dual specificity protein kinase CLK1 (Mus musculus, UniProt P22518); assay: Inhibition of mouse recombinant GST-tagged CLK1 expressed in Escherichia coli using GRSRSRSRSRSR as substrate and [gamma33P]ATP after 30 mins by scintillation counting; procedure, shortened: as §2
Leishmania major = assay: Inhibition of Leishmania major recombinant CK1 expressed in Escherichia coli using RRKHAAIGpSAYSITA as substrate and [gamma33P]ATP at 10 uM after 30 mins by scintillation counting
Plasmodium falciparum = assay: Inhibition of Plasmodium falciparum recombinant GSK3 expressed in Escherichia coli using YRRAAVPPSPSLSRHSSPHQ-phosphoS-EDEEE as substrate and [gamma33P]ATP at 10 uM after 30 mins by scintillation counting
[16] = molecular target: Dual specificity protein kinase CLK3 (Homo sapiens, UniProt P49761); assay: Binding affinity to CLK3
[17] = molecular target: Dual specificity protein kinase CLK1 (Homo sapiens) (UniProt P49759); assay: Binding affinity to CLK1
[18] = molecular target: T1, Dual specificity tyrosine-phosphorylation-regulated kinase 2 (Homo sapiens); assay: Binding affinity to DYRK2
[19] = molecular target: Dual specificity protein kinase CLK4 (Homo sapiens, UniProt Q9HAZ1); assay: Binding affinity to CLK4
[20] = molecular target: Serine/threonine-protein kinase pim-1 (Homo sapiens, UniProt P11309); assay: Inhibition of human recombinant PIM1 expressed in Escherichia coli using histone H1 as substrate and [gamma33P]ATP after 30 mins by scintillation counting
[21] = molecular target: Glycogen synthase kinase-3 (Sus scrofa, UniProt B2LUN4+I6LNT8); assay: Inhibition of pig GSK3alpha/beta isolated from brain using YRRAAVPPSPSLSRHSSPHQ-phosphoS-EDEEE as substrate and [gamma33P]ATP after 30 mins by scintillation counting; procedure, shortened: as §2
[22] = molecular target: Glycogen synthase kinase-3 beta (Homo sapiens, UniProt P49841); assay: Inhibition of human recombinant GSK3beta expressed in insect cells using YRRAAVPPSPSLSRHSSPHQ-phosphoS-EDEEE as substrate and [gamma33P]ATP after 30 mins by scintillation counting
[23] = molecular target: Glycogen synthase kinase-3 alpha (Homo sapiens, UniProt P49840); assay: Inhibition of human recombinant GSK3alpha expressed in insect cells using YRRAAVPPSPSLSRHSSPHQ-phosphoS-EDEEE as substrate and [gamma33P]ATP after 30 mins by scintillation counting
[24] = molecular target: Mitogen-activated protein kinase 1 (Rattus norvegicus, UniProt P63086); assay: Inhibition of rat recombinant ERK2 using Ets1 as substrate and [gamma33P]ATP as substrate after 30 mins by scintillation counting; procedure, shortened: as §2
[25] = molecular target: T3, Dual specificity tyrosine-phosphorylation-regulated kinase 4 (Homo sapiens, UniProt Q9NR20); assay: Inhibition of human recombinant GST-tagged DYRK4 expressed in Escherichia coli using GRSRSRSRSRSR as substrate and [gamma33P]ATP after 30 mins by scintillation counting
T3 sequence (Q9NR20 whole entry): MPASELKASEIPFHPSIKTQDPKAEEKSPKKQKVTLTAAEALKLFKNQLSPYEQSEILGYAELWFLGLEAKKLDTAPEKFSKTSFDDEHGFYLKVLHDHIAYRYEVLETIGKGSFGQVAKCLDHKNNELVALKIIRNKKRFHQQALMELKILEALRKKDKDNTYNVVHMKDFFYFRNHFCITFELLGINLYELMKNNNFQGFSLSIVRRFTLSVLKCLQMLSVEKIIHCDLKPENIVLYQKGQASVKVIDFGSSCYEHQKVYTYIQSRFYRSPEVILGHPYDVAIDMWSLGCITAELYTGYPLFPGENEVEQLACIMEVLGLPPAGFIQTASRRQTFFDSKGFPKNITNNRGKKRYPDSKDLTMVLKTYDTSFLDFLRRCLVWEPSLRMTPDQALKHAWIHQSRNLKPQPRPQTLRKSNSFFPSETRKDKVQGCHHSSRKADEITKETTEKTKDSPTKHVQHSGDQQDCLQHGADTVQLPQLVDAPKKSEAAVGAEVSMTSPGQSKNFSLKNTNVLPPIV

[26] = molecular target: Dual specificity tyrosine-phosphorylation-regulated kinase 3 (Homo sapiens, UniProt O43781); assay: Inhibition of human recombinant GST-tagged DYRK3 expressed in Escherichia coli using GRSRSRSRSRSR as substrate and [gamma33P]ATP after 30 mins by scintillation counting
[27] = molecular target: Dual specificity tyrosine-phosphorylation-regulated kinase 2 (Homo sapiens, UniProt Q92630); assay: Inhibition of human recombinant GST-tagged DYRK2 expressed in Escherichia coli using GRSRSRSRSRSR as substrate and [gamma33P]ATP after 30 mins by scintillation counting
HT-22 = assay: Neuroprotective activity against glutamate-induced toxicity in mouse HT22 cells after 24 hrs by MTS assay; type: functional, cell-based
[28] = Binding affinity to casein kinase 1
[29] = Inhibition of Leishmania major recombinant CK1 expressed in Escherichia coli using RRKHAAIGpSAYSITA as substrate and [gamma33P]ATP after 30 mins by scintillation counting; procedure, shortened: as §2
[30] = Inhibition of Plasmodium falciparum recombinant GSK3 expressed in Escherichia coli using YRRAAVPPSPSLSRHSSPHQ-phosphoS-EDEEE as substrate and [gamma33P]ATP after 30 mins by scintillation counting; procedure, shortened: as §2
[31] = molecular target: Dual specificity tyrosine-phosphorylation-regulated kinase 1A (Rattus norvegicus) (UniProt Q63470); settings: CD Sprague-Dawley, 4.5 to 45 uM

Sequence of Dual specificity tyrosine-phosphorylation-regulated kinase 3 (O43781 whole entry): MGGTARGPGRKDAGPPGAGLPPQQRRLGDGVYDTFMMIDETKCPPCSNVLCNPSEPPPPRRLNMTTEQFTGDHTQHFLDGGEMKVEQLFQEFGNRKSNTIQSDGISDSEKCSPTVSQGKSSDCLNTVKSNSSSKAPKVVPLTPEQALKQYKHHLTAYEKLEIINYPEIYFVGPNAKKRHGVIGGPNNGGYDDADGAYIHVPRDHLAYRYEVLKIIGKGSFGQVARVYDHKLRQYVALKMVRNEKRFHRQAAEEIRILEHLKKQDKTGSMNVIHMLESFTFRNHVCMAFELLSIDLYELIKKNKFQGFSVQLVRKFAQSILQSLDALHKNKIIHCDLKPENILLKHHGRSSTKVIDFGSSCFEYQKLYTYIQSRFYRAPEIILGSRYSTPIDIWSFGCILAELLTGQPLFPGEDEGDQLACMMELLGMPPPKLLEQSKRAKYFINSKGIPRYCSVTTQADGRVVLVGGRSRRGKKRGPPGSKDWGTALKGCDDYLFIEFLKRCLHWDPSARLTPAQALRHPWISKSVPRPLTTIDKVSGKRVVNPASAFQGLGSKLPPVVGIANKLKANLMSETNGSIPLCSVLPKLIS
Sequence of Dual specificity protein kinase CLK4 (Homo sapiens, UniProt Q9HAZ1) (Q9HAZ1 whole entry, looked up): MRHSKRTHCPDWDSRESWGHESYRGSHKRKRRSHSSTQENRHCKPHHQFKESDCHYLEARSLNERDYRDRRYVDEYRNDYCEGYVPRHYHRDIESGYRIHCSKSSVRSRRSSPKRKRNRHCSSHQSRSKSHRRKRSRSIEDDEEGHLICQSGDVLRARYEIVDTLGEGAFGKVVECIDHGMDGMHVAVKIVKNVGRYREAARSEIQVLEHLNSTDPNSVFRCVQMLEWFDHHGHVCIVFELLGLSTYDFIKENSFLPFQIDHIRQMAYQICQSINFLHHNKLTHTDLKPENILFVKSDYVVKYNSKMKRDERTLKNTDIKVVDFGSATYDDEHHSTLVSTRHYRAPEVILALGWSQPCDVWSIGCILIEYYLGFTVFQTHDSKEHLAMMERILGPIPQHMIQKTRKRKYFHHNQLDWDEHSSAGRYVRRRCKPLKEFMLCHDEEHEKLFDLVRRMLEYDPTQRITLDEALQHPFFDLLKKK
Sequence of Mitogen-activated protein kinase 1 (P63086 whole entry): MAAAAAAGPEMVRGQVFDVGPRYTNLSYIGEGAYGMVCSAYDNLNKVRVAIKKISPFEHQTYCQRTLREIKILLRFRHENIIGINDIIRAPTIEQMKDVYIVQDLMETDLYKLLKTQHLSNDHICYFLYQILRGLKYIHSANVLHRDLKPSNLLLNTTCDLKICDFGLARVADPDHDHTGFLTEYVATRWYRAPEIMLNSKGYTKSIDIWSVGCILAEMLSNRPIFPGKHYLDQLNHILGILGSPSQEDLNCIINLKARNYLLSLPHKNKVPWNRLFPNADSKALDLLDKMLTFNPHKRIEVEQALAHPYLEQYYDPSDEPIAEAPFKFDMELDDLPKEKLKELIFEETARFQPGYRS
Sequence of Dual specificity protein kinase CLK3 (Homo sapiens, UniProt P49761) (P49761 whole entry, looked up): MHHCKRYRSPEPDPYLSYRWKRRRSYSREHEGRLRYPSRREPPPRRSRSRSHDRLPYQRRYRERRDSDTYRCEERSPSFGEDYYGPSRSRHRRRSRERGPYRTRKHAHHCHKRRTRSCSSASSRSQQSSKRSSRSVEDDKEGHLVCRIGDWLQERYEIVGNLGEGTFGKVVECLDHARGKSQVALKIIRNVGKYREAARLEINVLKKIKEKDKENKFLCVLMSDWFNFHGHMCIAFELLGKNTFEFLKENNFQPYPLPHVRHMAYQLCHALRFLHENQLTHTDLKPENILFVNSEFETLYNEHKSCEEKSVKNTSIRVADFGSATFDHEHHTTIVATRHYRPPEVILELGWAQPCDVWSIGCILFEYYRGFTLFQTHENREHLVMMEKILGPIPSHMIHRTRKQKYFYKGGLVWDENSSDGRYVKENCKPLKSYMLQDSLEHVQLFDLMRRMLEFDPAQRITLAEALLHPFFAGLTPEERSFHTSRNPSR
Sequence of Dual specificity protein kinase CLK4 (Mus musculus, UniProt O35493) (O35493 whole entry): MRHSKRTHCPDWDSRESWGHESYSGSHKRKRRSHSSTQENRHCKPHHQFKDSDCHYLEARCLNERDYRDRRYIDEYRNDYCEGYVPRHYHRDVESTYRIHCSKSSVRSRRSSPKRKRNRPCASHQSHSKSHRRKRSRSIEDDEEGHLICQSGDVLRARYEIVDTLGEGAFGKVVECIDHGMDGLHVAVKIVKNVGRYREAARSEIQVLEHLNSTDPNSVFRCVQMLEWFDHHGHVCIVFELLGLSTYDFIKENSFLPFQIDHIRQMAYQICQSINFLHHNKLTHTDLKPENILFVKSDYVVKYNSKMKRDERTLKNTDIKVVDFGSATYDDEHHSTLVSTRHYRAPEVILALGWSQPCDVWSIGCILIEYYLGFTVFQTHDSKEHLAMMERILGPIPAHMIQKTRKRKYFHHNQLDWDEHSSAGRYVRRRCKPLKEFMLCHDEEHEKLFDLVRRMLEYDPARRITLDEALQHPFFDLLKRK
Sequence of Cyclin-dependent kinase 7/ cyclin H (P51946 whole entry): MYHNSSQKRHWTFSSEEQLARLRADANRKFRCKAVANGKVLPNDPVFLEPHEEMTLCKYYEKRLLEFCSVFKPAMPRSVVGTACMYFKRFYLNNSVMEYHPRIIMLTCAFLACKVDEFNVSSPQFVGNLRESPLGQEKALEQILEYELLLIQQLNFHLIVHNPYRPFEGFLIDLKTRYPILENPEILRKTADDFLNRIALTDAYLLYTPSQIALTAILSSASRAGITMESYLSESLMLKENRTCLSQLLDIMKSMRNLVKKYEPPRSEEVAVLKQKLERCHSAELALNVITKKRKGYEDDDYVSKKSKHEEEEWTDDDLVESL
Sequence of Cyclin-dependent kinase 7/ cyclin H (P50613 whole entry): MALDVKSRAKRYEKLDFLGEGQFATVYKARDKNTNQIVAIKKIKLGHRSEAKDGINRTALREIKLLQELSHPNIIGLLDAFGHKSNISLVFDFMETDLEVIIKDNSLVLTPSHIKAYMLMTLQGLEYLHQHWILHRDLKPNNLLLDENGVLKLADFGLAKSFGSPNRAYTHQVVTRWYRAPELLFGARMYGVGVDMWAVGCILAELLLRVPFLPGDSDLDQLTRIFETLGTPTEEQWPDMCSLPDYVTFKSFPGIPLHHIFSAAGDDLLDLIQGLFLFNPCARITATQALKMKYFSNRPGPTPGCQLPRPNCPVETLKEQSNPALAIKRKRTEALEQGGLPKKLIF
Sequence of Serine/threonine-protein kinase pim-1 (P11309 whole entry): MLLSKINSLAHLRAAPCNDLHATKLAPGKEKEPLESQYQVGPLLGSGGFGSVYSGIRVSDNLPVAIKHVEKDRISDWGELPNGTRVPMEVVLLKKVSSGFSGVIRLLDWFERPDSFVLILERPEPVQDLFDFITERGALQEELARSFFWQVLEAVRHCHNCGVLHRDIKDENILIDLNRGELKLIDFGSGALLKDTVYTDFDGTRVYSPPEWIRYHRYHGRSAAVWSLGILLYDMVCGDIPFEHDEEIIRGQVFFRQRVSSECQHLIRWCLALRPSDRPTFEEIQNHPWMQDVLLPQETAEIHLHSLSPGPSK
Sequence of CDK9/cyclin T1 (O60563 whole entry): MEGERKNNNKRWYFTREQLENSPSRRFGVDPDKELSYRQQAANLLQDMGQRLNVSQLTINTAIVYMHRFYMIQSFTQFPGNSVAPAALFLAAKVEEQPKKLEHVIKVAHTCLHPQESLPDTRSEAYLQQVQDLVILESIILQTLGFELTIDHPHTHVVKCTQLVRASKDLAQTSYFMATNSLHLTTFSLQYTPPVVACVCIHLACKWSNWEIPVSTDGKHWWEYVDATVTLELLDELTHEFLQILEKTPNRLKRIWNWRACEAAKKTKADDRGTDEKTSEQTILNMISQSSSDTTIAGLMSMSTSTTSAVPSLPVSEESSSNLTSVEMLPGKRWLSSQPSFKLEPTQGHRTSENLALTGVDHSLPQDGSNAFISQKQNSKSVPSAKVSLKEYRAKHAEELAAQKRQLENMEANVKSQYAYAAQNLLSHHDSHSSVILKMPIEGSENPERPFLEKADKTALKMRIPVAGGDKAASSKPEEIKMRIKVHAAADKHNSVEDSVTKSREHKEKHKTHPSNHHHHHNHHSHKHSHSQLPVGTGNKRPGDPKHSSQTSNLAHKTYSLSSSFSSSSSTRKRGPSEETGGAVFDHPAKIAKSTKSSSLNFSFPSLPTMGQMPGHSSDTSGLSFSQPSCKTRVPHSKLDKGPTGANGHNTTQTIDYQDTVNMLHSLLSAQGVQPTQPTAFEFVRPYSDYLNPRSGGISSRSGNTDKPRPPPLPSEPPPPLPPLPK
Sequence of CDK9/cyclin T1 (P50750 whole entry): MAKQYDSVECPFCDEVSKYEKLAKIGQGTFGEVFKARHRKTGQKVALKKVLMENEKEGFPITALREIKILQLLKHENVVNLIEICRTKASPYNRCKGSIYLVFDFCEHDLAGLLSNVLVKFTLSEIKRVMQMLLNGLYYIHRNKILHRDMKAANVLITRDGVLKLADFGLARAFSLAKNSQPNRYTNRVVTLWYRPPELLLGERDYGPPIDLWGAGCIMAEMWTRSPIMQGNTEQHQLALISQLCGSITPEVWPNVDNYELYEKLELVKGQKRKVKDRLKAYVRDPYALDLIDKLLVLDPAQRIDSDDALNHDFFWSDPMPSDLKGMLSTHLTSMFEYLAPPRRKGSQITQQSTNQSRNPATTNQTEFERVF
Sequence of Dual specificity protein kinase CLK1 (Homo sapiens) (P49759 whole entry, looked up): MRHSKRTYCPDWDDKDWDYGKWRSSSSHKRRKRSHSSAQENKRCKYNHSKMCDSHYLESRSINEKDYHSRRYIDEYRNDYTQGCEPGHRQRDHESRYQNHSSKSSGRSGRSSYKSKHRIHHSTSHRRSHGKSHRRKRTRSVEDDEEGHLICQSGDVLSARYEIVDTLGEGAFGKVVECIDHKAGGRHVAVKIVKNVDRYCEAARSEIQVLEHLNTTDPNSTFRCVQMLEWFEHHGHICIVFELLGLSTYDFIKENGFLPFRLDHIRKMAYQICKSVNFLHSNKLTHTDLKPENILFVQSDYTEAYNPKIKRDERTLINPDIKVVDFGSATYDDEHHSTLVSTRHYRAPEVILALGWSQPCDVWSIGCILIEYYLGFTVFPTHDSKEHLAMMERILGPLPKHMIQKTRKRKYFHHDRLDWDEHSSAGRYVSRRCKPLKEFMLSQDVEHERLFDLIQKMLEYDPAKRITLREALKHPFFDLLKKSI

SMILES | inhibition [1] | inhibition [2] | inhibition [3] | inhibition [4] | IC50 [7] | IC50 [8] | IC50 [9] | inhibition [10] | IC50 [11] | IC50 (CDK9/cyclin T1) | IC50 [12] | IC50 [13] | IC50 [14] | IC50 [15] | Activity [16] | Activity [17] | Activity [18] | Activity [19] | IC50 [20] | IC50 [21] | also measured
CCN(C)C(=O)Oc1cccc([C@H](C)N(C)C)c1 | inactive | inactive | inactive | inactive |  |  |  |  |  |  |  |  |  |  |  |  |  |  |  |  | 
CN1C(=O)/C(=C/c2ccc3c(c2)OCO3)N=C1N [LEUCETTAMINE B] |  |  |  |  | 150 nM | 1800 nM | 2100 nM | inactive | > 10000 nM | > 10000 nM | > 10000 nM | > 10000 nM | > 10000 nM | 66 nM | Active | Active | Active | Active | > 10000 nM | 2900 nM | IC50 [5]: 900 nM; IC50 [6]: 920 nM; inhibition (Leishmania major): inactive; inhibition (Plasmodium falciparum): inactive; IC50 [22]: > 10000 nM; IC50 [23]: 7700 nM; IC50 [24]: > 10000 nM; IC50 [25]: > 10000 nM; IC50 [26]: 1400 nM; IC50 [27]: 2000 nM
O=C(O)c1ccc2c(c1)nc(Nc1cccc(Cl)c1)c1ccncc12 |  |  |  |  |  |  |  |  |  |  |  |  |  |  |  |  |  |  |  |  | Activity (HT-22): inactive
COc1ccc2c(c1)[nH]c1c(C)nccc12 [HARMINE] |  |  |  |  | 50 nM | > 10000 nM | 280 nM | inactive | 1800 nM | 720 nM | > 10000 nM | > 30000 nM | 18000 nM | 72 nM | Active | Active | Active | Active | > 10000 nM | 19000 nM | Activity [28]: Active; IC50 [29]: ≥ 10000 nM; IC50 [30]: > 10000 nM; IC50 [24]: > 30000 nM; IC50 [25]: 9500 nM; IC50 [26]: 210 nM; IC50 [27]: 120 nM; inhibition [31]: Active
COc1ccc2c3c1O[C@H]1C[C@@H](O)C=C[C@@]31CCN(C)C2 | inactive | inactive | inactive | inactive |  |  |  |  |  |  |  |  |  |  |  |  |  |  |  |  | 
